Results: ChEMBL document CHEMBL3351861, “New synthetic sulfone derivatives inhibit growth, adhesion and the leucine arylamidase APE2 gene expression of Candida albicans in vitro” (2015)
Values after ≈ are worked out from the molar mass of the structure shown.

What was measured:
Candida albicans [1] = test: Antifungal activity against Candida albicans CAI4 expressing delta-cph1/delta-efg1 gene assessed as growth inhibition at 0.25 ug/ml by CLSI M27-A3 method; type: functional; conditions: read-out: GI
Outline: (§1)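 CLSI M27-A3 broth microdilution in RPMI, read after 48 h. Strains pre-grown 18 h in YEPD at 30°C. Final inoculum 0.5×10^2–2.5×10^3 cells/ml. Two-fold dilutions in RPMI came from a 1600 µg/ml stock in water with 9% DMSO; final DMSO was 0.09%. OD405 read, % inhibition = 100 − (CTW−SCW)/(GCW−SCW). Triplicate on three occasions, mean±SD.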

Candida albicans [2] = test: Antifungal activity against Candida albicans CAI4 expressing delta-cph1/delta-efg1 (EFG1) gene assessed as growth inhibition at 0.25 ug/ml by CLSI M27-A3 method; type: functional; conditions: read-out: GI; outline: as §1
Candida albicans [3] = test: Antifungal activity against Candida albicans CAI4 expressing delta-cph1 gene assessed as growth inhibition at by CLSI M27-A3 method; type: functional
Candida albicans [4] = test: Antifungal activity against Candida albicans CAI4 expressing delta-efg1 (EFG1) gene assessed as growth inhibition at by CLSI M27-A3 method; type: functional
Candida albicans [5] = test: Antifungal activity against Candida albicans CAI4 expressing delta-cph1/delta-efg1 gene assessed as growth inhibition at by CLSI M27-A3 method; type: functional
Candida albicans [6] = test: Antifungal activity against Candida albicans 90028 assessed as growth inhibition at 16 ug/ml by CLSI M27-A3 method; type: functional; conditions: read-out: GI; outline: as §1
Candida albicans [7] = test: Antifungal activity against Candida albicans CAI4 expressing delta-efg1 gene assessed as growth inhibition at 16 ug/ml by CLSI M27-A3 method; type: functional; conditions: read-out: GI
Outline: (§2)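 CLSI M27-A3 broth microdilution in RPMI. Final inoculum 0.5×10^2 to 2.5×10^3 cells/ml. Seven two-fold concentrations from 0.25 to 16 µg/ml, with DMSO held at 0.09% (v/v) in all wells. Compound-free growth controls and sterility controls are run for each strain. […] Triplicate on three occasions.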

Candida albicans [8] = test: Antifungal activity against Candida albicans CAI4 expressing delta-efg1 (EFG1) gene assessed as growth inhibition at 16 ug/ml by CLSI M27-A3 method; type: functional; conditions: read-out: GI; outline: as §1
Candida albicans [9] = test: Antifungal activity against Candida albicans 90028 assessed as growth inhibition at 8 ug/ml by CLSI M27-A3 method; type: functional; conditions: read-out: GI; outline: as §1
Candida albicans [10] = test: Antifungal activity against Candida albicans CAI4 expressing delta-cph1 (CPH1) gene assessed as growth inhibition at 8 ug/ml by CLSI M27-A3 method; type: functional; conditions: read-out: GI; outline: as §1
Candida albicans [11] = test: Antifungal activity against Candida albicans CAI4 expressing delta-cph1 gene assessed as growth inhibition at 4 ug/ml by CLSI M27-A3 method; type: functional; conditions: read-out: GI; outline: as §1
Candida albicans [12] = test: Antifungal activity against Candida albicans CAI4 expressing delta-cph1/delta-efg1 gene assessed as growth inhibition at 4 ug/ml by CLSI M27-A3 method; type: functional; conditions: read-out: GI; outline: as §1
Candida albicans [13] = test: Antifungal activity against Candida albicans 90028 assessed as growth inhibition at 2 ug/ml by CLSI M27-A3 method; type: functional; conditions: read-out: GI; outline: as §1
Candida albicans [14] = test: Antifungal activity against Candida albicans CAI4 expressing delta-cph1 (CPH1) gene assessed as growth inhibition at 2 ug/ml by CLSI M27-A3 method; type: functional; conditions: read-out: GI; outline: as §1
Candida albicans [15] = test: Antifungal activity against Candida albicans CAI4 expressing delta-efg1 gene assessed as growth inhibition at 2 ug/ml by CLSI M27-A3 method; type: functional; conditions: read-out: GI; outline: as §2
Candida albicans [16] = test: Antifungal activity against Candida albicans CAI4 expressing delta-efg1 (EFG1) gene assessed as growth inhibition at 2 ug/ml by CLSI M27-A3 method; type: functional; conditions: read-out: GI; outline: as §1
Candida albicans [17] = test: Antifungal activity against Candida albicans CAI4 expressing delta-cph1/delta-efg1 (EFG1) gene assessed as growth inhibition at 2 ug/ml by CLSI M27-A3 method; type: functional; conditions: read-out: GI; outline: as §1
Candida albicans [18] = test: Antifungal activity against Candida albicans CAI4 expressing delta-cph1 gene assessed as growth inhibition at 1 ug/ml by CLSI M27-A3 method; type: functional; conditions: read-out: GI; outline: as §1
Candida albicans [19] = test: Antifungal activity against Candida albicans CAI4 expressing delta-cph1/delta-efg1 (EFG1) gene assessed as growth inhibition at 1 ug/ml by CLSI M27-A3 method; type: functional; conditions: read-out: GI; outline: as §1
Candida albicans [20] = test: Antifungal activity against Candida albicans 90028 assessed as growth inhibition at 0.25 ug/ml by CLSI M27-A3 method; type: functional; conditions: read-out: GI; outline: as §1
Candida albicans [21] = test: Inhibition of cell adhesion of compound pre-treated Candida albicans CAI4 expressing delta-cph1 (CPH1) gene to human Caco2 cells assessed as cell adhesion level at 16 ug/ml pre-incubated for 18 hrs by colony counting method (reference value: 5.37 +/- 12.4%); type: functional, Caco-2; set-up: scale not given: the % may be the effect or the level left
Candida albicans [22] = test: Inhibition of cell adhesion of compound pre-treated Candida albicans CAI4 expressing delta-efg1/delta-cph1 gene to human Caco2 cells assessed as cell adhesion level at 16 ug/ml pre-incubated for 18 hrs by colony counting method (reference value: 1.22 +/- 0.78%); type: functional, Caco-2; set-up: scale not given: the % may be the effect or the level left
Candida albicans [23] = test: Inhibition of cell adhesion of compound pre-treated Candida albicans CAI4 expressing delta-efg1 (EFG1) gene to human Caco2 cells assessed as cell adhesion level at 16 ug/ml pre-incubated for 18 hrs by colony counting method (reference value: 2.6 +/- 2.33%); type: functional, Caco-2; set-up: scale not given: the % may be the effect or the level left
Candida albicans [24] = test: Inhibition of cell adhesion of compound pre-treated Candida albicans 90028 to human Caco2 cells assessed as cell adhesion level at 8 ug/ml pre-incubated for 18 hrs by colony counting method (reference value: 1.58 +/- 0.67%); type: functional, Caco-2; set-up: scale not given: the % may be the effect or the level left
Candida albicans [25] = test: Inhibition of cell adhesion of compound pre-treated Candida albicans CAI4 expressing delta-cph1 gene to human Caco2 cells assessed as cell adhesion level at 8 ug/ml pre-incubated for 18 hrs by colony counting method (reference value: 1.6 +/- 0.65%); type: functional, Caco-2; set-up: scale not given: the % may be the effect or the level left
Candida albicans [26] = test: Inhibition of cell adhesion of compound pre-treated Candida albicans CAI4 expressing delta-efg1/delta-cph1 gene to human Caco2 cells assessed as cell adhesion level at 8 ug/ml pre-incubated for 18 hrs by colony counting method (reference value: 1.22 +/- 0.78%); type: functional, Caco-2; set-up: scale not given: the % may be the effect or the level left
Candida albicans [27] = test: Inhibition of cell adhesion of compound pre-treated Candida albicans CAI4 expressing delta-cph1/delta-efg1 (EFG1) gene to human Caco2 cells assessed as cell adhesion level at 8 ug/ml pre-incubated for 18 hrs by colony counting method (reference value: 1.24 +/- 1.06%); type: functional, Caco-2; set-up: scale not given: the % may be the effect or the level left
Candida albicans [28] = test: Inhibition of cell adhesion of compound pre-treated Candida albicans CAI4 expressing delta-cph1 (CPH1) gene to human Caco2 cells assessed as cell adhesion level at 4 ug/ml pre-incubated for 18 hrs by colony counting method (reference value: 5.37 +/- 12.4%); type: functional, Caco-2; set-up: scale not given: the % may be the effect or the level left
Candida albicans [29] = test: Inhibition of cell adhesion of compound pre-treated Candida albicans CAI4 expressing delta-cph1 (CPH1) gene to human Caco2 cells assessed as cell adhesion level at 2 ug/ml pre-incubated for 18 hrs by colony counting method (reference value: 5.37 +/- 12.4%); type: functional, Caco-2; set-up: scale not given: the % may be the effect or the level left
Candida albicans [30] = test: Inhibition of cell adhesion of compound pre-treated Candida albicans CAI4 expressing delta-cph1 gene to human Caco2 cells assessed as cell adhesion level at 16 ug/ml pre-incubated by colony counting method (reference value: 1.6 +/- 0.65%); set-up: scale not given: the % may be the effect or the level left

SMILES	inhibition of growth at 0.25 µg/mL (Candida albicans [1]) [%]	inhibition of growth at 0.25 µg/mL (Candida albicans [2]) [%]	MIC90 (Candida albicans [3]) [µg/mL]	MIC90 (Candida albicans [4]) [µg/mL]	MIC90 (Candida albicans [5]) [µg/mL]	inhibition of growth at 16 µg/mL (Candida albicans [6]) [%]	inhibition of growth at 16 µg/mL (Candida albicans [7]) [%]	inhibition of growth at 16 µg/mL (Candida albicans [8]) [%]	inhibition of growth at 8 µg/mL (Candida albicans [9]) [%]	inhibition of growth at 8 µg/mL (Candida albicans [10]) [%]	inhibition of growth at 4 µg/mL (Candida albicans [11]) [%]	inhibition of growth at 4 µg/mL (Candida albicans [12]) [%]	inhibition of growth at 2 µg/mL (Candida albicans [13]) [%]	inhibition of growth at 2 µg/mL (Candida albicans [14]) [%]	inhibition of growth at 2 µg/mL (Candida albicans [15]) [%]	inhibition of growth at 2 µg/mL (Candida albicans [16]) [%]	inhibition of growth at 2 µg/mL (Candida albicans [17]) [%]	inhibition of growth at 1 µg/mL (Candida albicans [18]) [%]	inhibition of growth at 1 µg/mL (Candida albicans [19]) [%]	inhibition of growth at 0.25 µg/mL (Candida albicans [20]) [%]	other results
NNc1ccc(S(=O)(=O)C(Cl)(Br)Br)cc1[N+](=O)[O-]	70	72	4 (≈ 9.45 µM)	4 (≈ 9.45 µM)	4 (≈ 9.45 µM)	100	100	99.8	100	99.7	100	100	99.6	99.3	99.7	99.1	99.3	99.8	98.8	17	Activity (Candida albicans [21]): 0.78%; Activity (Candida albicans [22]): 2.25%; Activity (Candida albicans [23]): 0.89%; Activity (Candida albicans [24]): 2.66%; Activity (Candida albicans [25]): 0.56%; Activity (Candida albicans [26]): 1.66%; Activity (Candida albicans [27]): 0.75%; Activity (Candida albicans [28]): 0.76%; Activity (Candida albicans [29]): 1.86%; Activity (Candida albicans [30]): 0.37%
O=[N+]([O-])c1cc(S(=O)(=O)C(Cl)(Cl)Br)ccc1Cl	98.3	96.5	16 (≈ 41.7 µM)	16 (≈ 41.7 µM)	16 (≈ 41.7 µM)	99.6	99.6	99.5	99.5	99.8	98.7	99	98.9	99.2	98.9	99.3	99.3	97.8	98.9	98.6	Activity (Candida albicans [21]): 0.48%; Activity (Candida albicans [22]): 0.43%; Activity (Candida albicans [23]): 0.77%; Activity (Candida albicans [24]): 2.2%; Activity (Candida albicans [25]): 0.35%; Activity (Candida albicans [26]): 0.38%; Activity (Candida albicans [27]): 1.26%; Activity (Candida albicans [28]): 1.39%; Activity (Candida albicans [29]): 2.38%; Activity (Candida albicans [30]): 0.56%
O=[N+]([O-])c1cc(S(=O)(=O)C(Cl)Cl)ccc1Cl	99	98.8	16 (≈ 52.5 µM)	16 (≈ 52.5 µM)	16 (≈ 52.5 µM)	99.4	99.5	99.2	99.3	99.4	99.1	99.2	99.5	98.6	99.4	98.1	99.2	99.3	99	99.1	Activity (Candida albicans [21]): 2.28%; Activity (Candida albicans [22]): 0.42%; Activity (Candida albicans [23]): 0.79%; Activity (Candida albicans [24]): 2.05%; Activity (Candida albicans [25]): 0.8%; Activity (Candida albicans [26]): 0.48%; Activity (Candida albicans [27]): 2.24%; Activity (Candida albicans [28]): 1.28%; Activity (Candida albicans [29]): 1.43%; Activity (Candida albicans [30]): 1.03%
